We go through one molecule from PubChem BioAssay AID623984 (Vanderbilt High Throughput Screening Facility, 2012).

Each structure is given as a SMILES string. Calls of active or inactive are those of the source. The rule behind the calls is not given here.

For this assay, the target named is Inward rectifier potassium channel 2 (Homo sapiens) (UniProt P63252). Kind of assay: Kir2.1 channel activation or block, dose response, selectivity assay for GIRK activator project, cell-based, human, thallium flux, concentration-response (AID 623984). As to conditions: T-REx-293 hKir2.1, thallium flux FluoZin-2; series mostly up to 100 µM. In short, it runs like this: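 System: hKir2.1 T-REx-293 cells, tetracycline-induced | Benchmarks: Vehicle wells as reference, uninduced wells as background | Measured by: Thallium flux fluorescence, FluoZin-2 AM dye, sampled at 1 Hz | Timing: Compound exposure 4 min before thallium stimulus | Reagent: Bicarbonate thallium stimulus (Tl2SO4, NaHCO3, pH 7.4) plus EC20 glutamate | Replicates: Triplicates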
Sequence of Inward rectifier potassium channel 2 (Homo sapiens) (P63252 whole entry, looked up): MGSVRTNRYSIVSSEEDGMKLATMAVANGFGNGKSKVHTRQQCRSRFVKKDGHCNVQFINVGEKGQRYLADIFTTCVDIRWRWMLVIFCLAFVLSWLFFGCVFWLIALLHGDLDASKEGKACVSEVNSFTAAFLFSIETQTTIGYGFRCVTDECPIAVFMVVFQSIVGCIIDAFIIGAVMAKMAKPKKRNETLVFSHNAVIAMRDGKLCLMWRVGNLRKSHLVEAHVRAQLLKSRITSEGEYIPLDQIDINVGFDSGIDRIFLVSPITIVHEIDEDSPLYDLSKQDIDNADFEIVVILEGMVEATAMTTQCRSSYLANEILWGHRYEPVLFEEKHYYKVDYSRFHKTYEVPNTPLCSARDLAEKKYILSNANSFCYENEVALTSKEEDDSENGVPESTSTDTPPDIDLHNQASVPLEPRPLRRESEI

In the case of `Cc1cc(NC(=O)Nc2ccc(F)c(F)c2)n(-c2ccccc2)n1`, the outcome was inactive.
